Measured values pooled from the literature.
Compare with care: the assays were run in different laboratories.
OPRK1: Kappa-type opioid receptor (OPRK1, Homo sapiens, UniProt P41145)

With `Cc1cc(O)cc(C)c1C[C@H](N)C(=O)N1CCc2ccc(Cc3ccccc3N)cc2C1` the Ki was 25 nM (OPRK1; ligand displacement; radioligand; cell membranes).
With `C[C@H]1[C@H]2Cc3ccc(O)cc3[C@]1(C)CCN2CC1CC1` the Ki was 2.95 nM (Kappa-type opioid receptor (OPRK1, Homo sapiens, UniProt P41145, I135L); cell-free assay).
For `Cc1cc(O)cc(C)c1C[C@H](N)C(=O)N1CCc2ccc(Cc3ccccc3[N+](=O)[O-])cc2C1`, the Ki was 2.6 nM (OPRK1; ligand displacement; radioligand; cell membranes).
`COc1ccsc1CNCC[C@@]1(c2ccccn2)CCOC2(CCCC2)C1` gave a Ki of 2700 nM (OPRK1; cell-free assay).
For `Fc1ccccc1CC(c1ccccc1)N1CCCC1` (centres unmarked), the Ki was 642 nM (OPRK1; ligand displacement; radioligand).
For `Cc1ccc(Cc2ccc3c(c2)CN(C(=O)[C@@H](N)Cc2c(C)cc(O)cc2C)CC3)cc1`, the Ki was 233 nM (OPRK1; ligand displacement; radioligand; cell membranes).
With `C[C@@H](NC(=O)[C@@H](N)Cc1ccc(O)cc1)C(=O)NCC(=O)N[C@@H](Cc1ccc(Cl)cc1)C(=O)N(C)CCC[C@@]1(c2ccc(F)cc2)OCc2cc(C#N)ccc21` the Ki was 43 nM (OPRK1; cell-free assay).
For `CC(=O)Nc1ccccc1-c1cnc2c(c1)C[C@@]1(OCCCc3ccccc3)[C@H]3Cc4ccc(O)c5c4[C@@]1(CCN3CC1CC1)[C@H]2O5`, the Ki was 13.5 nM (OPRK1; cell-free assay).
`CCCC[C@@H](NC(=O)[C@@H](N)Cc1ccc(O)cc1)C(=O)NCC(=O)N[C@@H](Cc1ccc(F)cc1)C(=O)N(C)CCC[C@@]1(c2ccc(F)cc2)OCc2cc(C#N)ccc21` gave a Ki of 68 nM (OPRK1; cell-free assay).
The Ki of `Cc1cc(O)cc(C)c1C[C@H](N)C(=O)N1CCc2ccc(Cc3ccc([N+](=O)[O-])cc3)cc2C1` is reported as 22 nM (OPRK1; ligand displacement; radioligand; cell membranes).
With `CN[C@]1(c2ccccc2Cl)CCCCC1=O` the Ki was 8500 nM (OPRK1; ligand displacement; radioligand).
The Ki of `C[C@@H](NC(=O)[C@@H](N)Cc1ccc(O)cc1)C(=O)NCC(=O)N[C@@H](Cc1ccccc1)C(=O)N(C)CCC[C@@]1(c2ccc(F)cc2)OCc2cc(C#N)ccc21` is reported as 86 nM (OPRK1; cell-free assay).
`CC[C@H](C)[C@H](NC(=O)[C@H](CCCNC(=N)N)NC(=O)[C@H](CC(C)C)NC(=O)[C@@H](N)Cc1ccccc1)C(=O)N[C@@H](CCCNC(=N)N)C(=O)N1CCC[C@H]1C(=O)N[C@@H](CCCCN)C(=O)O` gave a Ki of over 10000 nM (OPRK1; ligand displacement; radioligand).
With `Oc1ccc2c3c1O[C@H]1c4ncc(-c5ccccc5)cc4C[C@@]4(OCCCc5cccnc5)[C@@H](C2)N(CC2CC2)CC[C@]314` the Ki was 5.3 nM (OPRK1; cell-free assay).
